One data set deals with Nociceptin receptor (Homo sapiens, UniProt P41146). Kind of data set: Displacement of [3H]-nociceptin from human recombinant NOP receptor expressed in CHO cells after 60 mins by scintillation counting. Type of data set: cell-based.
In another data set the target is Mu-type opioid receptor (Homo sapiens, UniProt P35372). Kind of data set: Displacement of [3H]-diprenorphine from human mu opioid receptor after 120 mins by cell based assay. The method, boiled down: (§1)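 Radioligand binding with [3H]-diprenorphine on membranes from CHO cells overexpressing recombinant human kappa, mu or delta opioid receptor; Ki determined.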
On the technique in general: Displacement assays read how much labelled ligand stays bound in the presence of the test substance.

The target of data set [1] is Kappa-type opioid receptor (Homo sapiens, UniProt P41145). Kind of data set: Displacement of [3H]-diprenorphine from human kappa opioid receptor after 120 mins by cell based assay. The method, boiled down: as §1
Data set [2] addresses Delta-type opioid receptor (Homo sapiens, UniProt P41143). Kind of data set: Displacement of [3H]-diprenorphine from human delta opioid receptor after 120 mins by cell based assay. The method, boiled down:
as §1

Data set [3] deals with Rattus norvegicus. The experiment in a line: Ex vivo receptor occupancy of NOP receptor in Sprague-Dawley rat brain at 10 mg/kg, po after 24 hrs by LC-MS/MS analysis. Format: functional. Put shortly:
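Male Sprague-Dawley rats, 220–300 g, 12 h light:dark cycle, free chow and water. A single oral 10 mg/kg dose or oral vehicle was given. 24 h later, nonlabeled tracer was given as an iv tail-vein bolus at 3 μg/kg. Brain was taken 40 min after tracer (hypothalamus, striatum), homogenized in ACN with 0.1% formic acid, centrifuged, diluted with water and read by LC-MS/MS.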

A short description of data set [4]: Plasma clearance in Sprague-Dawley rat at 1 mg/kg, iv. Type of data set: ADME, organism-based. The arrangement: dose 1 mg/kg, route intravenous. The method, boiled down: (§2)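 Male Sprague-Dawley rats (n = 3 per treatment), fasted 4–24 h, dosed iv bolus at 1 mg/kg or po at 3 or 10 mg/kg in 20% (w/w) Captisol in 25 mM phosphate buffer pH 2. Arterial blood sampled 0–16 or 24 h into EDTA, and plasma protein-precipitated with internal standard. LC-MS/MS quantitation against plasma standard curve (1–50 000 ng/mL). Noncompartmental analysis. F = dnAUCpo/dnAUCiv.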

Data set [5] in a line: Volume of distribution in Sprague-Dawley rat at 1 mg/kg, iv. Type of data set: ADME, organism-based. The arrangement: dose 1 mg/kg, route intravenous. Conditions: in vivo. Put shortly: as §2
Data set [6] is described as follows: Plasma elimination half life in Sprague-Dawley rat at 1 mg/kg, iv. Conditions: read-out: beta t1/2 (converted). The arrangement: dose 1 mg/kg, route intravenous. Format: ADME, organism-based. Put shortly: as §2
A short description of data set [7]: AUC (0 to infinity) in Sprague-Dawley rat at 10 mg/kg, po. Type of data set: ADME, organism-based. The arrangement: time infinity, dose 10 mg/kg, route oral. Conditions: plasma. The method, boiled down: as §2
Data set [8] is described as follows: Oral bioavailability in Sprague-Dawley rat at 10 mg/kg. Format: ADME, organism-based. Conditions: in vivo. The method, boiled down: as §2
The test system of data set [9] is Rattus norvegicus. Kind of data set: Reversal of Ro64-6198-incued hypothermia in po dosed Sprague-Dawley rat administered 60 mins before Ro64-6198 challenge measured after 120 mins. Format: functional, organism-based. The method, boiled down:
(§3)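 Male Sprague-Dawley rats, 225 g, housed 2 per cage, acclimated at least 90 min. Rectal temperature was taken, then oral gavage of vehicle or test compound (0.03, 0.1 or 0.3 mg/kg). A second temperature was taken at 60 min, then Ro64-6198 (6 mg/kg sc) or vehicle was given, and a third temperature 120 min later. Between-group ANOVA with Dunnett posthoc tests against vehicle and agonist controls.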

The subject of data set [10] is Rattus norvegicus. Kind of data set: Reversal of Ro64-6198-incued hypothermia in Sprague-Dawley rat at 0.1 to 0.3 mg/kg, po administered 60 mins before Ro64-6198 challenge measured after 120 mins. Format: functional, organism-based. The method, boiled down: as §3
The subject of data set [11] is Rattus norvegicus. The experiment in a line: Toxicity in Sprague-Dawley rat assessed as basal body temperature at 0.03 to 0.3 mg/kg, po after 60 mins. The following applies: in vivo, 1 h.
Data set [12] is described as follows: AUC (0 to infinity) in Sprague-Dawley rat at 3 mg/kg, po. Type of data set: ADME, organism-based. Set-up: time infinity, dose 3 mg/kg, route oral. Conditions: plasma. The method, boiled down:
as §2

The nature of data set [13]: Oral bioavailability in Sprague-Dawley rat at 3 mg/kg. Type of data set: ADME, organism-based. Conditions: in vivo. The method, boiled down:
as §2

The nature of data set [14]: Metabolic stability in rat hepatic microsomes assessed as GSH-adduct formation. Type of data set: ADME, Liver, Microsome. Put shortly: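 GSH trapping: compounds incubated with rat hepatic microsomes and glutathione; metabolite profiling by LC/MS for GSH conjugates.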

Activity calls are given as the source filed them. No cut-off for these calls is given here.

Delta-type opioid receptor, sequence (P41143 whole entry): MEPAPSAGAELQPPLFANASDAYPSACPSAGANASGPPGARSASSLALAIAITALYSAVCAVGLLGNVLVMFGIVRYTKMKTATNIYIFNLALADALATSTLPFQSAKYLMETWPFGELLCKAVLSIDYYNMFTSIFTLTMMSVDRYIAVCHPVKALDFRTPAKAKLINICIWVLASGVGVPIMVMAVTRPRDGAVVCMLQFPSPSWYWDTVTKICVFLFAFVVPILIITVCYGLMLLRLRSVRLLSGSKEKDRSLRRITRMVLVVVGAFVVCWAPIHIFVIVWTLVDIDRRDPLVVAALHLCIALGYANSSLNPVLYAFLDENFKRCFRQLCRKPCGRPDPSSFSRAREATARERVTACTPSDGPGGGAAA
Nociceptin receptor, sequence (P41146 whole entry): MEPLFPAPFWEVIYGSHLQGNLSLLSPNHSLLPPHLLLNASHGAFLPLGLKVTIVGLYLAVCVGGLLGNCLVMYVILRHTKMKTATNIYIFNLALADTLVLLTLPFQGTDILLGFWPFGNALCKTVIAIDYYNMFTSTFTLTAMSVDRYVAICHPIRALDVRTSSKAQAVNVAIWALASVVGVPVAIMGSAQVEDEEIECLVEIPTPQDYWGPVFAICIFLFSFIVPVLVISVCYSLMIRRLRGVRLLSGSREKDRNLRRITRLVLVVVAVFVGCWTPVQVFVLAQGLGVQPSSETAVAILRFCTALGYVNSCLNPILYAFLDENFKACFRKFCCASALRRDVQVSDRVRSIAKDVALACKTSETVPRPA
Mu-type opioid receptor, sequence (P35372 whole entry): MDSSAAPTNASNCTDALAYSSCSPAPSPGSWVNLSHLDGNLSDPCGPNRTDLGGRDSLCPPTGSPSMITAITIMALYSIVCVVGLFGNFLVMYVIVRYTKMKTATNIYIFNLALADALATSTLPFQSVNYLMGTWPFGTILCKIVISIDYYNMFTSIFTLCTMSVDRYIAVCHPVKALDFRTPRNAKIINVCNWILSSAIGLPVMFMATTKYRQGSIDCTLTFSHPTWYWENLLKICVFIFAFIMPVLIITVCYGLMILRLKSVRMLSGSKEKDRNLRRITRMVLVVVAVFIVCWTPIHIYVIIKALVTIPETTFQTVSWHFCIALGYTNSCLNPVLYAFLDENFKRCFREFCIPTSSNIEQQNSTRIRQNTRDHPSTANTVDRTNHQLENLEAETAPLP
Kappa-type opioid receptor, sequence (P41145 whole entry): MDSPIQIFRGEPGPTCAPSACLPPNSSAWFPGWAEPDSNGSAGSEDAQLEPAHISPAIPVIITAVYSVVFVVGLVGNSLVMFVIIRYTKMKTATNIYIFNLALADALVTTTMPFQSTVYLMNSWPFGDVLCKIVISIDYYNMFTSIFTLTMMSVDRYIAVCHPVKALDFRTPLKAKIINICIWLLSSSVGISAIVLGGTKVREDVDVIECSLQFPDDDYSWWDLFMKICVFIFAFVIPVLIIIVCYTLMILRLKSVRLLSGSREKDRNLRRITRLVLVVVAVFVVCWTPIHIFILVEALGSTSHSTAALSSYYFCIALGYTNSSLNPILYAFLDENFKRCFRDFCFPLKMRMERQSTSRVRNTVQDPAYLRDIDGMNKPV

By Ki is commonly meant a dissociation constant, usually derived from enzyme kinetics or from competition with a known ligand. Usually clearance stands for the rate of elimination divided by the concentration. Low readings indicate a low capacity for elimination, high ones a high capacity for elimination. The Vd is a proportionality between amount in the body and measured concentration, not a real space. A higher Vd goes with extensive tissue distribution. As a reminder, the AUC(0-inf) is total exposure, with the tail of the curve extrapolated. Read a low AUC(0-inf) as less exposure. The bioavailability is the share of a dose that reaches the circulation, judged against a reference dose that is usually intravenous. The low end stands for little systemic uptake, the high end for much systemic uptake. For `Cc1nn(-c2ncccc2CO)cc1CN1CCC2(CC1)OCC(F)(F)c1cc(Cl)sc12.O=C(O)C(O)C(O)C(=O)O`, the Ki at Nociceptin receptor is 0.105 nM; on Mu-type opioid receptor, over 375 nM; in data set [1], over 375 nM; in [2] it was over 375 nM. For the same compound, the Occ in the data set on Rattus norvegicus [3] came to 62%. The clearance in data set [4] came to 1.43 L/h/kg. The compound also displayed a Vd in [5] of 5.3 L/kg. Besides, in [6], the half-life is 3.8 h. In [7], this compound had an AUC(0-inf) of 4.1 µg·h/mL. In data set [8], this compound had a bioavailability of 57%. The results for the Activity entry in the data set with Rattus norvegicus [9] and in the data set with Rattus norvegicus [11] were “Dose-dependent effect” and “Non-toxic”, respectively. Further, the result in the data set with Rattus norvegicus [10] was Active.

Take `Cc1nn(-c2c(F)cccc2CN(C)C)cc1CN1CCC2(CC1)OCCc1cc(Cl)sc12`: the Ki on Nociceptin receptor is 0.122 nM.

As for `Cc1nn(-c2ncccc2-c2ncc[nH]2)cc1CN1CCC2(CC1)OCC(F)(F)c1cc(Cl)sc12`, the inhibition constant (Ki) on Nociceptin receptor was 0.0916 nM; at Mu-type opioid receptor, over 375 nM; in [1] it was over 375 nM; in data set [2], over 375 nM. This compound also had an Occ with Rattus norvegicus [3] of 88%.

With `Cc1nn(-c2ncccc2F)cc1CN1CCC2(CC1)OCC(F)(F)c1cc(Cl)sc12.O=C(O)C(O)C(O)C(=O)O`, the Ki at Nociceptin receptor was 0.176 nM; on Mu-type opioid receptor it was over 375 nM; in data set [1], over 375 nM; in data set [2] it was over 375 nM. In the data set with Rattus norvegicus [3], this compound came in with an Occ of 55%. The same compound registered a clearance in data set [4] of 1.19 L/h/kg. In data set [5], this compound yielded a Vd of 13.6 L/kg. Moreover, the half-life in [6] was 12.1 h. In addition, in data set [12], the area under the curve AUC(0-inf) stood at 1.81 µg·h/mL. Besides, the bioavailability in data set [13] amounted to 62%.

For the compound `Cc1nn(-c2c(F)cccc2F)cc1CN1CCC2(CC1)OCC(F)(F)c1cc(Cl)sc12.O=C(O)C(O)C(O)C(=O)O`, the inhibition constant (Ki) at Nociceptin receptor was 0.172 nM; at Mu-type opioid receptor, over 375 nM; in [1] it was over 375 nM; in [2] it was over 375 nM. Besides, in the data set on Rattus norvegicus [3], the Occ is reported as 49%. For the same compound, the clearance in data set [4] is 3.17 L/h/kg. Also, the Vd in data set [5] was determined as 28.2 L/kg. The half-life in data set [6] was 10.8 h. The AUC(0-inf) in data set [12] was found to be 0.438 µg·h/mL. Besides, in data set [13], the bioavailability came out at 49%.

With `COCc1cccnc1-n1cc(CN2CCC3(CC2)OCC(F)(F)c2cc(Cl)sc23)c(C)n1.O=C(O)C(O)C(O)C(=O)O`, the inhibitory constant (Ki) at Nociceptin receptor was 0.185 nM; at Mu-type opioid receptor, over 375 nM; in [1], over 375 nM; in data set [2] it was over 375 nM. The Stability result in data set [14] is given as “Stable”. Moreover, in the data set with Rattus norvegicus [3], the Occ came out at 90%.

As to `Cc1nn(-c2c(F)cccc2C(N)=O)cc1CN1CCC2(CC1)OCCc1cc(F)sc12`, the Ki at Nociceptin receptor stood at 0.0954 nM.

Consider `Cc1nn(-c2c(F)cccc2CN(C)C)cc1CN1CCC2(CC1)OCCc1cc(F)sc12`, for which the Ki on Nociceptin receptor turned out to be 0.0648 nM.

As to `Cc1nn(-c2c(F)cccc2CO)cc1CN1CCC2(CC1)OCC(F)(F)c1cc(Cl)sc12.O=C(O)C(O)C(O)C(=O)O`, the Ki at Nociceptin receptor was 0.114 nM; on Mu-type opioid receptor it was over 375 nM; in [1], over 375 nM; in [2], over 375 nM. In the data set on Rattus norvegicus [3], the Occ turned out to be 87%. Further, the clearance in data set [4] was found to be 3.63 L/h/kg. The volume of distribution (Vd) in data set [5] stood at 12.7 L/kg. Further, the half-life in [6] was 3.9 h. In [7], this compound displayed an AUC(0-inf) of 1.28 µg·h/mL. Also, in data set [8], the bioavailability amounted to 51%.

As for `CNCc1cccc(F)c1-n1cc(CN2CCC3(CC2)OCC(F)(F)c2cc(Cl)sc23)c(C)n1.O=C(O)C(O)C(O)C(=O)O`, the inhibition constant (Ki) at Nociceptin receptor is 0.097 nM; on Mu-type opioid receptor, over 375 nM; in data set [1] it was over 375 nM; in data set [2], over 375 nM. This compound came in with an Occ in the data set on Rattus norvegicus [3] of 100%.

Turning to `Cc1nn(-c2c(F)cccc2F)cc1CN1CCC2(CC1)OCCc1cc(F)sc12`, at Nociceptin receptor, the inhibitory constant (Ki) stood at 0.0711 nM.

As to `Cc1nn(-c2ncccc2CN(C)C)cc1CN1CCC2(CC1)OCC(F)(F)c1cc(Cl)sc12.O=C(O)C(O)C(O)C(=O)O`, the Ki on Nociceptin receptor is 0.371 nM; at Mu-type opioid receptor it was over 375 nM; in [1], over 375 nM; in data set [2], over 375 nM. In addition, the Occ in the data set on Rattus norvegicus [3] was determined as 72%.

Take `COCc1cccnc1-n1cc(CN2CCC3(CC2)OCCc2cc(F)sc23)c(C)n1`: the Ki at Nociceptin receptor turned out to be 0.0939 nM.

Consider `Cc1nn(-c2ncccc2F)cc1CN1CCC2(CC1)OCCc1cc(F)sc12`, for which the inhibition constant (Ki) at Nociceptin receptor was found to be 0.139 nM.

For the compound `COCc1cccnc1-n1cc(CN2CCC3(CC2)OCCc2cc(Cl)sc23)c(C)n1`, the Ki at Nociceptin receptor turned out to be 0.0908 nM.

Take `Cc1nn(-c2c(F)cccc2CN(C)C)cc1CN1CCC2(CC1)OCC(F)(F)c1cc(Cl)sc12.O=C(O)C(O)C(O)C(=O)O`: the Ki was 0.145 nM on Nociceptin receptor, over 375 nM at Mu-type opioid receptor, over 375 nM in data set [1] and over 375 nM in data set [2]. Moreover, the Occ in the data set with Rattus norvegicus [3] turned out to be 97%.

These data come from ChEMBL document CHEMBL3232979, “Discovery of a novel series of orally active nociceptin/orphanin FQ (NOP) receptor antagonists based on a dihydrospiro(piperidine-4,7'-thieno[2,3-c]pyran) scaffold” (J Med Chem, 2014).
